Screening results deposited in PubChem BioAssay by Johns Hopkins Ion Channel Center.
RGS4 act: RGS4 potentiators or activators, primary screen, cell-based, HEK293 M3R inducible RGS4, calcium flux; 0.92% of 310,000 active; AID 463111, 2010; carbachol calcium flux Fluo4; active compounds read low; B-score at 10 µM;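 active means B-score of the integrated calcium signal more than 4 SD below the library mean, with starting fluorescence not abnormally high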;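 further: negative B-score means reduced calcium response which marks RGS4 activation or potentiation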
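Material: Inducible-RGS4 HEK293 cells carrying M3 receptor; also added: carbachol at ECmax as muscarinic agonist stimulus; incubation: compound preincubation 20 min at room temperature before agonist; signal: Fluo4-AM (2 µM) calcium-flux fluorescence, kinetic read; measure: integrated calcium ratio converted to B score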
MrgX1 allo act: positive allosteric modulators of MrgX1, primary screen, HEK293 cells, Fluo-4 calcium flux | Mas-related G-protein coupled receptor member X1 (Homo sapiens), Q96LB2 | FDSS; active compounds read high | B-score at 10 µM | 0.63% of 310,000 active | AID 588675, 2011;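 active means plate-corrected calcium response at least 3 library SD above typical, normal starting fluorescence, not activating the receptor alone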;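 further: compound read alongside a low EC10 to EC30 dose of BAM8-22 agonist; peak minus trough fluorescence over baseline measured at the second addition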
Target sequence (Q96LB2 whole entry, looked up): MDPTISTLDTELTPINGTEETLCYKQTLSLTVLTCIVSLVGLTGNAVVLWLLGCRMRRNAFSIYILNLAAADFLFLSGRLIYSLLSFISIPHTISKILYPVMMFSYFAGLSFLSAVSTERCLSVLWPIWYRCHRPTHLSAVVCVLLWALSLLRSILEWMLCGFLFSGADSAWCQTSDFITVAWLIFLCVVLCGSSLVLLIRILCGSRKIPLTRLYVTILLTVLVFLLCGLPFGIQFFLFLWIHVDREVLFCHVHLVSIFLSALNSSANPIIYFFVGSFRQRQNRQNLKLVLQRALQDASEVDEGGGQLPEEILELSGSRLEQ
MrgX1 antag: antagonists of human MrgX1 receptor, primary screen, HEK293 cells, Fluo-4 calcium flux; BAM8-22 antagonism; active compounds read low; B-score at 10 µM; 1.3% of 310,000 active; AID 588676, 2011;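 active means calcium-response B-score plate-corrected more than 3 library SD below zero, starting fluorescence within 5 deviations, no agonist response on first addition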;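 further: peak minus trough fluorescence over baseline after final BAM8-22 challenge near maximal dose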
RGS4 inh: RGS4 inhibitors, primary screen, cell-based, HEK293 M3R inducible RGS4, calcium flux | Regulator of G-protein signaling 4 (Homo sapiens), P49798 | Fluo-4 calcium flux; active compounds read high; triggered by carbachol at its EC20 | B-score at 10 µM | 0.45% of 310,000 active | AID 463165, 2010;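 active means B-score, a plate-corrected calcium signal, over three deviations above library mean, with baseline fluorescence within five deviations of library mean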;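 further: RGS4 expression induced by doxycycline in cells with stable M3 receptor; B-score is computed from the integrated fluorescence ratio over baseline after carbachol; higher B-score means a larger calcium signal and so more RGS4 inhibition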
Target sequence (P49798 whole entry, looked up): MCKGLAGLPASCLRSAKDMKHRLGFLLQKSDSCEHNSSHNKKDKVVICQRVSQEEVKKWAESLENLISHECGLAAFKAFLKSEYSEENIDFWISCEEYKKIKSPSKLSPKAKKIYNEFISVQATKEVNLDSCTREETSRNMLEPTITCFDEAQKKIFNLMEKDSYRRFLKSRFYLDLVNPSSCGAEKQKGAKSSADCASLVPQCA
MrgX1 agonist: agonists of human MrgX1 receptor, primary screen, HEK293 cells, Fluo-4 calcium flux | Mas-related G-protein coupled receptor member X1 (Homo sapiens), Q96LB2 | Fluo-4 calcium fluorescence, agonist mode; active compounds read high | B-score at 10 µM | 0.44% of 310,000 active | AID 588627, 2011;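 active means calcium response B-score plate-corrected fluorescence ratio at least 3 library SD, with starting fluorescence B-score inside 5 SD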
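times = overnight plating, then 30 min 37 °C plus 30 min room-temperature dye loading | assay system = stable human MrgX1 HEK293 cell line | input = fifteen thousand cells per well | signal = kinetic calcium dye fluorescence, Fluo-4 NW | dosing = compound delivered in addition one of three | read-out = B-scored fluorescence response ratio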
RGS4 block valid: enhanced carbachol calcium response, M3R/RGS4 cells, RGS4 inhibitor project, cell-based, validation screen, HEK293 M3R/RGS4, calcium flux; shares compounds with RGS4 inh; carbachol calcium Fluo-4 fluorescence; carbachol added at its EC20; 0 = buffer wells, 100 = carbachol control; calcium response, % at 10 µM; 65% of 1,700 active; AID 492999, 2010;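 active means duplicate-averaged calcium response above the buffer-only control mean plus 5 SD of those controls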;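 further: integrated fluorescence ratio F max minus min over baseline F0; higher response in RGS4-induced cells means RGS4 inhibition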
RGS4 uninduced: carbachol calcium response in non-induced M3R cells, confirmation, counter-screen for RGS4 inhibitor project, cell-based, HEK293 M3R | carbachol calcium Fluo-4; submaximal (EC20) carbachol stimulus; buffer wells 0%, carbachol control wells 100% | 20% of 1,900 active | activity (percent), % at 10 µM | shares compounds with RGS4 inh; call rule not given here;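 further: RGS4 induction absent so cells express M3R without RGS4; higher means more calcium signal and flags a non-specific hit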
M3R basal Ca ctr: signal in non-induced cells without carbachol, RGS4 inhibitor counter-screen. calcium response (agonist-mode artifact), % at 10 µM. shares compounds with RGS4 inh. 22% of 1,900 active. AID 493001. HEK293 M3R/RGS4 non-induced, Fluo-4 calcium, no carbachol; normalised: buffer wells 0%, carbachol wells 100%;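 active means duplicate-averaged calcium rise in uninduced cells above buffer wells' mean plus 5 SD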
Hits are given with their value; . = inactive; / = no result given. Only some compounds are listed: those with a hit (about 3.5% of all), similar ones and a draw of the others.

SMILES | RGS4 act | MrgX1 allo act | MrgX1 antag | RGS4 inh | MrgX1 agonist | RGS4 block valid | RGS4 uninduced | M3R basal Ca ctr
CCCC(=O)N1CCN(c2ccc(NC(=O)c3cccs3)cc2Cl)CC1 | . | . | . | . | . | / | / | /
CC1(C)Cc2ccccc2C(/C(=N\Nc2cccc(Cl)c2)C(N)=O)=N1 | . | . | . | 6.6 | . | 16% | . | .
CC(C)Sc1cc(N2CCCC2)nc(-c2ccccc2)n1 | . | . | . | 6.2 | . | 23% | 51% | .
COc1ccc(CC(NC(C)=O)C(=O)NC2CCN(S(=O)(=O)c3ccccc3)CC2)c(OC)c1 (stereo not drawn) | . | . | . | . | . | / | . | .
COc1ccc(N(CC(=O)NCc2ccc(F)cc2)C(=O)c2snc(C(N)=O)c2N)cc1OC | . | . | . | . | . | / | / | /
O=C1/C(=C/c2ccco2)CCC1C1CCCC1 (stereo not drawn) | . | . | . | . | . | / | / | /
O=C(Cn1nc(CNc2ccc(Br)cc2)[n+]2c1CCCCC2)c1ccc([N+](=O)[O-])cc1 | . | . | . | . | . | / | / | /
COc1ccc(-c2cnnn2-c2ccc(NC(=O)c3ccco3)cc2)cc1OC | . | . | . | 4.7 | . | 6.0% | . | .
CCN(CC)C(=O)Cn1c(=O)n(CC(=O)N2CCCCC2)c(=O)c2sccc21 | . | . | . | 17 | . | . | . | .
S=C(Nc1ccccc1)Nc1nc2ccccc2n1CCOc1ccc(Cl)cc1 | . | . | . | 6.2 | . | 16% | 34% | .
O=C(Nc1cccc(NC(=O)c2cncc(Br)c2)c1)c1cncc(Br)c1 | . | . | . | . | . | / | / | /
COc1ccc(C(C[N+](=O)[O-])C2(c3ccc(OC)c(OC)c3)C(=O)c3ccccc3C2=O)cc1 (stereo not drawn) | . | . | . | 16 | . | 60% | 37% | .
COc1cc(C2c3c(-c4cc(Cl)c(C)cc4O)n[nH]c3C(=O)N2Cc2cccnc2)ccc1O (stereo not drawn) | . | . | . | . | . | / | . | .
C[C@]12C(=O)N(c3cccc(Cl)c3)C(=O)N1[C@H]1c3ccccc3OC[C@@H]1[C@H]2c1ccccc1 | . | . | -6 | 6 | . | 16% | . | .
CCSc1nc(N)c(C#N)c(-c2ccco2)c1C#N | . | . | . | 6.5 | . | 7.0% | . | .
N#Cc1c(NCCN)nc(-c2ccco2)c2c1CCCC2 | . | . | . | . | . | / | / | /
O=c1[nH][nH]c(-c2ccccc2O)c1C(C[N+](=O)[O-])c1ccc(Br)cc1 (stereo not drawn) | . | . | . | 15 | . | 32% | 36% | 20%
O=C(CSc1ccc(Cl)cc1)Nc1cc(-c2nc3ncccc3o2)ccc1Cl | . | . | . | . | . | / | / | /
CCOC(=O)C1CCN(C2=NC(=O)/C(=C/c3ccc(Cl)cc3)S2)CC1 | . | . | . | . | . | / | / | /
O=S(=O)(NCC1CCCO1)c1ccc(S(=O)(=O)N(Cc2ccc(F)cc2)Cc2ccco2)cc1 (stereo not drawn) | . | . | . | . | . | / | / | /
Cc1ccc(N=C2NC(=O)/C(=C/c3cccnc3)S2)c(C)c1 | . | . | . | 7.9 | . | 20% | . | .
COc1ccc(-c2csc(NC(C)c3nc4cc(Cl)c(N5CCCCC5)cc4n3CCCO)n2)cc1 (stereo not drawn) | . | . | . | . | . | / | / | /
CN(CC(=O)Nc1cccc(F)c1)CC(=O)Nc1ccccc1Oc1ccccc1 | . | . | . | . | . | / | / | /
CC(=O)C1=C(C)OC(N)=C(C#N)C1c1cc([N+](=O)[O-])ccc1Cl (stereo not drawn) | . | . | . | . | . | / | / | /
O=C(CSc1nc(Nc2ccccc2)nc(N2CCOCC2)n1)NC1CCCCC1 | . | . | . | . | . | / | / | /
CC(Oc1ccc(Cl)cc1Cl)C(=O)NNC(=O)c1ccncc1 (stereo not drawn) | . | . | . | . | . | / | / | /
O=C(COc1ccc(F)cc1Cl)N(Cc1nnc(-c2ccccc2Cl)o1)C1CC1 | . | . | . | . | . | / | / | /
Cc1ccc2c(c1)c1c(n2C)-c2[nH]ncc2CC1 | . | . | . | 5.5 | . | 18% | . | .
